Screening data as filed in PubChem.
PABP FP inh: blocks human PABP binding to poly(A) RNA; actives 1% (n = 290,000); calls only at 35 µM; fluorescence polarization; P11940;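 note: calls also rest on retests at 20 µM and on dose response follow-up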
MLLE-PAM2 inh: inhibitors of microRNA-mediated deadenylation, human PABP1 MLLE binding; P11940; GST-MLLE / FITC-PAM2 fluorescence polarization; inhibition, % at 20 µM; actives 0.36% (n = 360,000); AID 588489; in the data active = inhibition above about 35%, passing the limit was not always enough;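 note: plate controls were DMSO wells with GST-MLLE for no effect and wells lacking GST-MLLE protein for full effect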
MT1-MMP act inh: blocks activation of human MT1-MMP; P50281; HT1080 RFP-PRO-GFP cells, GFP/RFP ratio fluorescence, overnight; percent of plate control window, DMSO zero; actives 0.061% (n = 360,000); GFP/RFP ratio change, % at 20 µM;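 active = GFP/RFP ratio change of at least 30% with cell ATP level not reduced by more than half and red fluorescence within 50% of control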
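Material – HT1080 RFP-PRO-GFP cells · Control set – DMSO wells and RFP-L50D-GFP cells · Incubation – overnight cell settling, then overnight compound exposure, 37 °C, 5% CO2 · Compound dosing – single-point 20 µM compound, 1% DMSO · Read-out – GFP/RFP fluorescence ratio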
SKN-1 block: inhibitors of C. elegans SKN-1 | C. elegans VP596 Pgst-4::GFP/RFP ratio, acrylamide-induced, 24 h | inhibition, % at 21.8 µM | actives 0.49% (n = 360,000);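 active = interference check ratio from 0.5 to 1.5 plus GFP to RFP signal ratio inhibition reaching or exceeding a fixed threshold, cut at about 30% in these data, passing the limit was not always enough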
eIF4H inh: inhibitors of RNA binding by human eIF4H. Q15056. eIF4H fluorescence polarization binding assay. inhibition, % at 35 µM. actives 0.94% (n = 290,000). AID 2012;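 note: calls also rest on retests at 20 µM and on dose response follow-up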
An asterisk follows results filed as active; i = inactive; ? = inconclusive; / = not tested or not shown; + = active, no number; ! = a repeat was not active. Only some compounds are listed: those with a hit (about 1.8% of all), similar ones and a draw of the others. Unless noted, the rule behind the calls is not given here.

SMILES	PABP FP inh	MLLE-PAM2 inh	MT1-MMP act inh	SKN-1 block	eIF4H inh
CCN(C[C@H]1N[C@@](CC)(C(=O)OC)[C@H]2C(=O)N(C)C(=O)[C@@H]12)S(=O)(=O)c1ccccc1	/	-4	2	15	/
Fc1ccc(-c2csc(Nc3ccccn3)n2)c(F)c1	i	6	-1	60*	2
O=C(COC(=O)c1cccc([N+](=O)[O-])c1)NCC1CCCO1 (stereo unspecified)	+	-8	-1	13	+
Cc1ccc(S(=O)(=O)N2C[C@@H]3CCCC[C@@H]3[C@@H](C)[C@H]2CC(=O)c2ccccc2)cc1	/	-9	-5	21	/
COc1ccc(C(=O)N/C(=C\c2cccc3ccccc23)C(=O)N2CCN(C)CC2)cc1	/	-14	-7	27	/
Oc1ccc(C=Nc2cccc3ncccc23)c(O)c1	+	23	-12	21	58
Cc1ccc(Nc2ccc(N)cc2S(=O)(=O)O)cc1	i	8	15	12	19
COc1cc(NC(=O)CSc2ccc(-c3ccco3)nn2)cc(OC)c1	i	19	3	-5	60*
CCOc1ccc(C(=O)OCC(=O)NCc2ccco2)cc1OCC	i	-5	-2	-15	30
CC(C)COc1cccc(-c2cc(C(=O)N/N=C/c3ccncc3)c3ccccc3n2)c1	i	-17	4	-4	0
O=C(CNC(=O)c1ccc(Br)o1)NCC(=O)OCc1ccccc1	/	9	0	-3	/
Cc1cccc(N2CCN(C(=O)c3ccccn3)CC2C)c1 (stereo unspecified)	+	-6	1	-9	?
C[C@@H]1CCC2[C@](C)(CO)[C@@H](O)CC[C@]2(C)[C@@]12CC[C@@](CO)(CC(=O)O)O2 (stereo partly specified)	i	53*	-3	15	-11
CN(C)c1nc(N2CCN(c3ccc(F)cc3)CC2)c(C#N)c(=O)o1	i	4	-1	-10	-11
COCCNC(=O)C1(C)CCCN(C(=O)c2cc(F)ccc2C)C1 (stereo unspecified)	/	11	4	14	/
N#C/C(=C\c1cccnc1)C(=O)Nc1ccccc1[N+](=O)[O-]	+	-22	-3	16	66*
CN(CC(=O)Nc1ccc(Cl)c(C(F)(F)F)c1)C(=O)c1cnccn1	/	16	12	-20	/
O=C1C(Cl)=C(N2CCCCC2)C(=O)C(Cl)=C1c1cnc(N2CCCCC2)s1	i	48*	9	10	?
Cc1cc(O)c(C=Nc2ccc(N3CCOCC3)cc2)c(C)c1Cl	+	-48	5	9	58
COC(=O)c1c(NC(=S)Nc2cc(OC)c(Cl)cc2OC)sc2c1CCCCC2	i	47*	4	8	8
O=C(OCc1cccc([N+](=O)[O-])c1)c1ccc[nH]c1=O	i	8	-2	1	-2
CCN(CC)c1ccc2cc(C(=O)Nc3ccccn3)c(=O)oc2c1	+	16	-176	8	122*
CCOC(=O)COc1cccc2c(=O)n(CC(N)=O)ccc12	i	8	4	-3	-2
Cc1ccccc1NC(=O)CSc1[nH]c(=O)cc(C)c1C#N	+	-43	9	10	22*
CCC1S/C(=N/C(=O)NC2CCCCC2)NC1=O (stereo unspecified)	i	6	3	-5	-11
SMILES	PABP FP inh	MLLE-PAM2 inh	MT1-MMP act inh	SKN-1 block	eIF4H inh
C[C@@H]([C@H](O)c1ccccc1)N(C)C(=S)Nc1ccccc1	i	5	6	-9	-3
CCOC(=O)c1c(C)oc2c1c(C=NCCC(=O)O)c(O)c1ccccc12	i	-11	-19	37*	41
CCN(CC)C(=O)CSc1nnc2nnc3cc(Cl)ccc3n12	?	67*	-8	2	?
O=C1NC(=S)S/C1=C\c1ccc(SCc2ccccc2)o1	+	-30	-19	-2	80*
O=C(O)C1CCCCC1C(=O)NCCc1c[nH]c2ccccc12 (stereo unspecified)	i	-6	-3	37*	-1
C=CCn1c(SCC(C)=O)nc2scc(-c3ccco3)c2c1=O	+	-3	-14	6	67*
O=C(NC1CCCCC1)C(c1ccccc1F)n1c(=O)c(-c2cc3ccccc3[nH]2)nc2ccccc21 (stereo unspecified)	/	/	-27	-4	/
O=C(COc1ncnc2ccccc12)N1CCOCC1	i	-5	2	5	8
CCN1C(=O)CC(C(=O)NCCc2ccc(S(N)(=O)=O)cc2)SC1=Nc1ccc(OC)cc1 (stereo unspecified)	+	1	-3	-7	+
Cc1c(N2C(=O)/C(=C3\C(=O)N(CC(=O)O)c4ccccc43)SC2=S)c(=O)n(-c2ccccc2)n1C	i	52*	-4	-7	1
CCN(CC)S(=O)(=O)c1cccc(NC(=O)COC(=O)/C=C/c2ccco2)c1	i	8	-1	6	69*
CCOC(=O)c1ccc(O)c(-n2cc3c(c2-c2ccccc2)c(=O)n(C)c(=O)n3C)c1	/	-11	5	12	/
O=C(O)c1ccccc1NS(=O)(=O)c1cccc(-n2sc3ccccc3c2=O)c1	+	11	-3	5	47*
N#CCc1cnc2ccccc2n1	+	12	1	30	89*
CCOc1ccc(-c2nnc(-c3cccs3)o2)cc1OCC	i	6	2	15	-5
Cn1c(=O)oc2cc(S(=O)(=O)Nc3ccc4c(c3)OCCO4)ccc21	+	-10	-2	-19	75*
O=C1C(=NO)CCc2ccccc21	/	5	-4	20	/
O=C(NCSc1ccccc1)c1ccccc1	/	42*	4	10	/
COc1ccc(CCNC(=O)CSc2ccc(-c3ccncc3)nn2)cc1	i	3	5	-2	1.1*
O=C1c2ccccc2C(=O)N1/N=C/c1ccc(O)c(O)c1O	+	33	-1	2	98*
O=C(c1ccc(-c2cccc(C(F)(F)F)c2)o1)N1CCOCC1	i	4	1	45*	-7
O=c1cccccc1NN=C1CCCCCC1	+	18	-2	0	59*
C/C(N)=C(/C#N)C(=O)CN1C(=O)NC(Cc2c[nH]c3ccccc23)C1=O (stereo unspecified)	i	-3	-3	14	57*
Cc1ccc(SC(=O)c2c(C)noc2-c2cc(C)on2)cc1	i	41*	-3	-14	-6
C=CCn1c(O)c(N=NC(=S)Nc2ccccc2F)c2ccccc21	i	39*	5	0	5
O=C1C=C(c2cccc(CO)c2)C[C@@H](c2ccc(F)cc2)C1	/	-1	-2	-6	/
CCOC(=O)CCN(C(=S)Nc1ccccc1)C1CCCCC1	/	-59	-2	0	/
CC(=O)NC(Cc1ccccc1)C(=O)NC1CCN(C(=O)NCc2ccccc2)CC1 (stereo unspecified)	i	-3	-2	-6	-19
